A number with no mark means an inactive call. Inconclusive results are not listed. Activity calls are given as the source filed them.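 How the source made its calls, unless noted: active means cell viability at or below a set limit in both duplicate runs, the limit being the all-compound median minus 4 SD (cut at about 23% in these data, passing the limit was not always enough); inconclusive means no clear call, values can overlap the other calls; inactive means the rest.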
What was measured:
[1] = S. cerevisiae growth inhibition in permissive medium (OD615), pilot counter-assay for S. cerevisiae lifespan shortening project, permissive growth control (AID 705;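 active means growth inhibition above 25% in both replicates, a cutoff set 3 SD above the mean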); details: OD615, 24 h, at 10 µM, active compounds read high
Procedure, shortened: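 System: S. cerevisiae with engineered DeaD lifespan system / Measured by: absorbance (optical density) at 615 nm / Read-out: reduction in yeast growth (OD615) / Times: 4 h cell pre-growth, 24 h exposure at 30 °C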

[2] = S. cerevisiae growth inhibition in restrictive medium, OD615, pilot screen, restrictive growth control, yeast lifespan reduction project (AID 706;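 active means growth inhibition above a set limit, 3 SD over mean compound inhibition, in both replicates, cut at about 43% in these data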;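 further: modified DeaD lifespan yeast strain shifted to restrictive glucose medium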); details: OD615, 48 h, at 10 µM, active compounds read high
Procedure, shortened: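 System: Engineered S. cerevisiae DeaD strain | Buffer or medium: Glucose-based CSMM-D restrictive medium | Schedule: 4 h pre-incubation, 48 h exposure at 30 °C | Technique: Optical density at 615 nm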

[3] = doxorubicin toxicity protection in MRP-1 cells – H69AR cells, CellTiter-Glo, duplicate, MRP-1 activator project, pilot screen (AID 807;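 active means viability increase at or above a cutoff of the median across tested compounds plus 3 SD, cut at about 8.5% in these data, passing the limit was not always enough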;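 further: compound pretreatment 18-22 h then 72 h combined with doxorubicin; 0% = doxorubicin alone and 100% = vehicle without doxorubicin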); details: H69AR viability with doxorubicin, CellTiter-Glo luminescence; at 10 µM; active compounds read high
[4] = viability of HCT116 without oncogenic beta-catenin – human colon tumor cells, pilot screen (AID 823); details: HCT116 beta-catenin knockout viability, CellTiter-Glo, 60 h; at 10 µM; active compounds read low;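 further: 0% = wells killed by 20 µM Hyamine and 100% = untreated DMSO cell wells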
[5] = viability of PTEN-null HCT116 cells – cell-based, HCT116 clonal line, CellTiter-Glo, pilot screen (AID 824;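 active means viability at or below 27.92% in each of two runs, the all-compound median minus 4 SD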;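 further: 0% = 20 µM Hyamine control and 100% = vehicle cell control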); details: HCT116 PTEN-deleted viability, 60 h, at 10 µM, active compounds read low
[6] = RAM pathway blockade in budding yeast – dse1pr::URA3 reporter, 5-FOA selection, pilot screen (AID 869;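 active means inhibition over a set limit, the all-compound mean plus 3 SD, in both replicate runs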;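 further: 0% = DMSO wells with no growth and 100% = 10 µM 1-NA-PP1 with full growth; RAM network block rescues cells from 5-FOA so hits raise OD615 growth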); details: S. cerevisiae dse1pr::URA3 5-FOA growth, OD615, 2 d; at 10 µM; active compounds read high; strain carries analog-sensitive mutant Cbk1 kinase
[7] = RAM signaling pathway blockade in yeast – S. cerevisiae, Pdr1DBD-CYC8 efflux-inhibited sensitized strain, primary screen (AID 1298;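 active means RAM network inhibition above 8.4% in each of two replicates, 3 SD over the compound average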;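 further: 0% = DMSO untreated cells without growth and 100% = 10 µM 1-NA-PP1 full growth; higher means more yeast growth rescued from 5-FOA killing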); details: S. cerevisiae cbk1-as DSE1-URA3 strain, 5-FOA growth OD615, 2 d; at 50 µM; active compounds read high

Structure (SMILES) | growth inhibition [1] | growth inhibition [2] | viability increase [3] [%] | viability [4] | viability [5] | inhibition [6] [%] | RAM network inhibition [7] [%]
O=C(Cn1nnc(-c2ccccc2F)n1)NCCc1ccccc1 | -13.3% | -7.54% | -0.89 | 97.4% | 94% | 1.33 | 0.36
CCSc1nnc(NC(=O)CSc2nc3c(c(=O)n2-c2ccccc2)SCC3)s1 | -6.26% | -2.77% | -1.11 | 100% | 103% | 2.82 | 4.35
Cc1cc(C)nc(/N=C2\NC(=O)CC(C(=O)O)N2CCc2c[nH]c3ccccc23)n1 (stereo unspecified) | -0.875% | -4.41% | -2.04 | 93.3% | 84.1% | 0.67 | -0.83
N#Cc1nc(COc2cccc(Cl)c2)oc1NCc1ccco1 | -14% | 3.77% | -2.87 | 89% | 89.4% | 1.65 | 7.41
CCC(C)NC(=O)c1ccccc1NC(=O)CN1C(=O)c2ccccc2S1(=O)=O (stereo unspecified) | -17.3% | -18.6% | 0.23 | 105% | 95.2% | 1.33 | 5.02
CC(C)c1ccc(N(CC(=O)O)S(=O)(=O)c2cccnc2)cc1 | -2% | 8.54% | -1.28 | 93.3% | 98.7% | -0.135 | -1.88
Cc1cccc(CC(=O)Nc2cc(=O)n(C)c(=O)n2C)c1 | -3.74% | -4.44% | -1.1 | 100% | 97.4% | 1.84 | 0.48
CS(=O)(=O)c1ccc2nc(NC(=O)c3ccco3)sc2c1 | -16% | -4.42% | -7.64 | 84.9% | 81.9% | 3.1 | 4.15
CCCCN(CC)CCNc1c(NC2CCN(C(=O)OCC)CC2)c(=O)c1=O | 2.35% | 5.98% | -0.12 | 100% | 95% | 0.09 | 3.37
CC(=O)c1ccc(NC(=O)C2CCC(C)(C(=O)O)C2(C)C)cc1 (stereo unspecified) | -7.29% | -11.9% | -0.27 | 97.9% | 106% | 2.73 | 3.04
O=C(O)C1CCCCN1S(=O)(=O)c1ccc(Cl)s1 (stereo unspecified) | -2.17% | 1.02% | -1.27 | 101% | 97.3% | 0.505 | -0.42
O=C(O)CCCNS(=O)(=O)c1ccc(F)cc1 | -5.7% | -0.905% | -1.33 | 105% | 101% | 1.14 | 0.11
CCOc1ccc(C2CC(=O)NC(SCC(=O)OC)=C2C#N)cc1 (stereo unspecified) | 3.64% | 6.22% | 2.65 | 102% | 105% | 1.87 | 1.2
O=C(C1CCC(CNc2c(N3CCCCC3)c(=O)c2=O)CC1)N1CCCCC1 (stereo unspecified) | -8.65% | -19.7% | -1.79 | 94.3% | 93.6% | 1.09 | 7.26
C=CCn1c(=N)n(CC(O)COc2ccccc2OC)c2ccccc21 (stereo unspecified) | -4.97% | 0.15% | -4.19 | 73.9% | 77.4% | 1.92 | 1.07
CCCSC1=N/C(=C\c2ccsc2)C(=O)S1 | -10.5% | -3.12% | -0.76 | 95.1% | 99.2% | 0.72 | 9.91
CC1(C)CC(=O)C(C=NCCCN2CCOCC2)=C(O)C1 | -0.685% | 0.465% | -0.36 | 97.6% | 97% | -0.16 | -0.83
Cc1cc(-c2ccccc2)n2ncc(C#N)c2n1 | -0.51% | 2.26% | -1.18 | 103% | 98.8% | 1.17 | 2.36
CCCCCOC(=O)C1=C(C)NC(=O)NC1c1ccccc1OCC (stereo unspecified) | -2.38% | 11.9% | -0.2 | 69.8% | 69.7% | 0.45 | 1.97
O=C(Cn1c(=O)oc2cc(S(=O)(=O)N3CCc4ccccc43)ccc21)NC1CCCC1 | -3.26% | 2.94% | -1.06 | 78.8% | 73.9% | 2.91 | 0.88
COC(=O)NCC(c1cccnc1)N1CCN(c2ccccc2F)CC1 (stereo unspecified) | -5.28% | -1.77% | -0.18 | 95.6% | 102% | 1.66 | 1.57
CCCCOC(=O)Nc1sc2c(c1C(=O)OC)CCC2 | -6.32% | 6.97% | -2.72 | 96.2% | 92.4% | 0.325 | 8.11
COc1ccc(-c2nc(=S)[nH][nH]2)cc1 | -5.89% | -17% | -1.62 | 99% | 89% | 1.53 | 5.26
O=C(NCc1ccc(Cl)cc1)c1cccnc1 | -1.45% | 9.27% | -0.63 | 92.8% | 93.6% | 1.8 | 0.15

Structure (SMILES) | growth inhibition [1] | growth inhibition [2] | viability increase [3] [%] | viability [4] | viability [5] | inhibition [6] [%] | RAM network inhibition [7] [%]
COc1ccccc1N1CCN(Cc2cc(Br)c(O)c3ncccc23)CC1 | 96.8% (active) | 98.6% (active) | -6.58 | 6.37% (active) | 6.17% (active) | -0.8 | -1.73
Cn1c(CNC(=O)c2ccc(F)cc2)nc2ccccc21 | -0.44% | -5.71% | -2.48 | 99.5% | 102% | 0.325 | 3.67
COc1ccc2nc(N3CCCC(C(=O)NCCCN4CCN(C)CC4)C3)sc2c1 (stereo unspecified) | -5.12% | -11.4% | -2.35 | 96.9% | 89.5% | 1.98 | 8.59
Cn1c(Cn2c(=O)sc3ccccc32)nnc1SCC(=O)NCc1ccco1 | 0.17% | 8.09% | -4.73 | 109% | 104% | 1.93 | 6.92
CNC(=O)CN1C(=O)c2ccccc2S1(=O)=O | -5.12% | 1.27% | -0.6 | 101% | 98.9% | 2.51 | 2.32
O=C(CCNS(=O)(=O)c1cccc2nsnc12)NCCC1=CCCCC1 | -8.97% | -9.04% | -2.88 | 90.6% | 94.8% | 2.49 | 6.94
Cc1cc(C)nc(SCC(=O)c2ccc(O)cc2O)n1 | -0.2% | 9.03% | -3.73 | 99.7% | 99.4% | 1.04 | -1.2
COc1cccc(C2CC(c3ccc(Cl)cc3Cl)n3nc(N)nc3N2)c1 (stereo unspecified) | -1.58% | 18.6% | 4.01 | 90.8% | 90.8% | 1.79 | 8.01
O=C(CSc1ccccc1)NCc1cccnc1 | -4.86% | -3.68% | -1.64 | 99.5% | 97% | 0.995 | 0.53
Cn1cccc1Cc1nnc(SCC(=O)NC2CCCC2)n1-c1ccc(F)cc1 | 1.76% | 6.74% | -2.12 | 104% | 96.7% | 0.675 | 3.25
CCn1c(CNC(=O)c2cccc(C)c2)nc2ccccc21 | -6.91% | -5.74% | -0.3 | 99.6% | 97.2% | 2.5 | 5
COC(=O)CC1=C(C)C(=O)CC2C(C)(C)CCCC12C (stereo unspecified) | 4.86% | -8.22% | 1.01 | 85.6% | 94% | 1.27 | 4.48
O=C(CN1C(=O)c2ccccc2C1=O)Nc1cccc2cccnc12 | -14.6% | -12.1% | -1.1 | 104% | 106% | 0.36 | 5.82
COc1ccccc1N(CC(=O)N1CCCCCC1)S(C)(=O)=O | -11.6% | -10.7% | -1.57 | 89.1% | 92.5% | 0.495 | 2.63
O=C(c1ccccc1)c1cccc(NC(=O)c2ccco2)c1 | -8.52% | -5.33% | -3.35 | 92.5% | 96.3% | -0.895 | -0.72
O=C(Nc1ccc(-c2nc3cccnc3s2)cc1)c1ccc(Br)o1 | 11.6% | 19.6% | 3.03 | 105% | 101% | 1.11 | 0.96
Cc1cc(C)n(-c2nc(C)nc(NCc3ccccc3)n2)n1 | -17.5% | -11.6% | -2.88 | 88.4% | 82.7% | 0.215 | 0.98
CCOC(=O)C1C(=O)Oc2ccc3ccccc3c2C1C1CCOC1=O (stereo unspecified) | -5.13% | -1.85% | -2.53 | 99.5% | 97.6% | 0.105 | -1.08
COc1ccc(NC(=O)c2ccc(CN3CCN(c4ccccc4)CC3)cc2)cc1 | -7.38% | -9.14% | -0.09 | 67.4% | 73.1% | 2.54 | 9.97
O=C(Cn1cc2c(n1)CCCCC2)N1CCCCC1 | -4.8% | -5.9% | -0.82 | 98.5% | 92.4% | 1.23 | -2.24
CC(C)NC(=O)NC(=O)COc1ncnc2sccc12 | -4.68% | -7.55% | -1.28 | 97.6% | 105% | 1.22 | 2.67
Cn1c(=O)c2c(nc(N3CCN(Cc4ccccc4)CC3)n2CCSc2ncccn2)n(C)c1=O | -9.24% | -14% | -0.19 | 100% | 106% | 1.07 | 2.77
CCOC(=O)CNC(=O)CSc1nc2sc(C)c(C)c2c(=O)n1C | -0.13% | 34.3% | -3.44 | 98.4% | 97.6% | 3.61 | 5.94
CCOC(=O)c1oc2cc(O)c(CC)cc2c(=O)c1-c1ccc2c(c1)OCCO2 | -22.8% | -16.3% | -2.23 | 101% | 91.7% | 3 | 5.4

— PubChem BioAssay
